Measurements: ChEMBL document CHEMBL4673340 (J Med Chem, 2020)

What was measured:
[1] = Drug level in C57BL/6 mouse brain at 10 mg/kg, po after 1 hrs; assay type: ADME, organism-based; conditions: read-out: Drug uptake
Procedure, shortened: (§1)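 C57BL/6 mice (n=3) dosed orally at 10 mg/kg in 0.5% MC. Plasma and brain are sampled at 1, 2 and 4 h. Brain is homogenized in 3 volumes of saline, then acetonitrile protein precipitation; plasma is likewise precipitated. Both are analysed by LC–MS/MS and reported as means.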

hERG (KCNH2) = hERG (KCNH2) (Homo sapiens, UniProt Q12809); assay: Inhibition of human ERG activity at 20 uM by functional cellular assay
[2] = Apparent permeability from apical to basolateral side in human Caco-2 cells; assay type: ADME, cell-based
BCRP = BCRP (Homo sapiens, UniProt Q9UNQ0); assay: Inhibition of BCRP (unknown origin) at 30 uM; conditions: not told
[3] = AUC (0 to infinity) in Beagle dog at 1 mg/kg, iv by LC-MS/MS analysis; assay type: ADME, organism-based, Canis lupus familiaris; set-up: time infinity, route intravenous, dose 1 mg/kg; conditions: in vivo
Procedure, shortened: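 Three Beagle dogs; iv dose 1 mg/kg in 25% DMA in water; oral dose 2 mg/kg in 0.5% CMC-Na. Plasma drug concentrations are measured by LC–MS/MS. Values are the mean of three dogs.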

[4] = Oral bioavailability in ICR mouse at 10 mg/kg by LC-MS/MS analysis; assay type: ADME, organism-based; conditions: in vivo
Procedure, shortened: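 Three ICR mice per arm. iv dose 1 mg/kg in 5% DMA in water; oral dose 10 mg/kg in 0.5% MC. Plasma was processed by protein precipitation, diluted with water and quantified by LC-MS/MS (C18 column, acetonitrile/0.1% formic acid gradient). Values are means of three animals.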

Cytochrome P450 2C19 = Cytochrome P450 2C19 (Homo sapiens, UniProt P33261); assay: Inhibition of CYP2C19 (unknown origin); assay type: ADME
[5] = Ratio of drug level in brain to plasma of C57BL/6 mouse brain at 10 mg/kg, po after 2 hrs; assay type: ADME, organism-based
Procedure, shortened: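 C57BL/6 mice were given 10 mg/kg po in 0.5% MC and sampled at 1, 2 and 4 h. Brain was homogenized in 3 volumes of saline, and brain and plasma were protein-precipitated with acetonitrile, then measured by LC-MS/MS. Brain (ng/g) was expressed as a percentage of plasma (ng/mL). Values are means of three mice.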

[6] = Toxicity in BALB/c nude mouse xenografted with human MDA-MB-436 cells assessed as effect on animal mortality at 1.6 to […], po BID for 28 days followed by treatment was interruption and monitored for additional 2 months; assay type: organism-based; conditions: in vivo, dose 1.6-3.1 mg/kg, time 28 day
[7] = molecular target: Solute carrier organic anion transporter family member 1B1 (Homo sapiens, UniProt Q9Y6L6); assay: Inhibition of OATP1B1 (unknown origin)
[8] = Drug level in C57BL/6 mouse brain at 10 mg/kg, po after 2 hrs; assay type: ADME, organism-based; conditions: read-out: Drug uptake; procedure, shortened: as §1
[9] = Toxicity in BALB/c nude mouse xenografted with human NCI-H209 cells assessed as induction of body weight loss at […], po BID for 28 days and co-treated with 50 mg/kg, po QD TMZ for 5 consecutive days at start of study and again 14 days later relative to TMZ alone; assay type: organism-based; conditions: in vivo, dose 0.75 mg/kg, time 28 day
[10] = AUC (0 to infinity) in ICR mouse at 1 mg/kg, iv by LC-MS/MS analysis; assay type: ADME, organism-based; set-up: route intravenous, time infinity, dose 1 mg/kg; conditions: in vivo
Procedure, shortened: (§2)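 Male/female unspecified ICR mice, n=3 per route. Intravenous 1 mg/kg in 5% DMA in water; oral 10 mg/kg in 0.5% MC. Plasma is processed by protein precipitation and analysed by LC–MS/MS using an acetonitrile/0.1% formic acid gradient. Values are means of the three animals.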

[11] = Antiproliferation activity against human UWB1289 cells expressing BRCA1 mutant incubated for 7 days by CellTiter-Glo luminescent cell viability assay; assay type: functional, cell-based; conditions: UWB1289, 168 h
Procedure, shortened: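 Seeding density is set per line for log growth over 7 days. Cells attach 16 h, then are treated in duplicate with a 10-point dilution series for 7 days. CellTiter-Glo luminescence (ATP) is read, and viability is expressed relative to mock-treated control. EC50 is the mean of three independent experiments run in triplicate.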

[12] = Clearance in ICR mouse at 1 mg/kg, iv by LC-MS/MS analysis; assay type: ADME, organism-based; conditions: in vivo; procedure, shortened: as §2
[13] = molecular target: Solute carrier organic anion transporter family member 1B3 (Homo sapiens, UniProt Q9NPD5); assay: Inhibition of OATP1B3 (unknown origin)
Solute carrier organic anion transporter family member 1B3, sequence (Q9NPD5 whole entry): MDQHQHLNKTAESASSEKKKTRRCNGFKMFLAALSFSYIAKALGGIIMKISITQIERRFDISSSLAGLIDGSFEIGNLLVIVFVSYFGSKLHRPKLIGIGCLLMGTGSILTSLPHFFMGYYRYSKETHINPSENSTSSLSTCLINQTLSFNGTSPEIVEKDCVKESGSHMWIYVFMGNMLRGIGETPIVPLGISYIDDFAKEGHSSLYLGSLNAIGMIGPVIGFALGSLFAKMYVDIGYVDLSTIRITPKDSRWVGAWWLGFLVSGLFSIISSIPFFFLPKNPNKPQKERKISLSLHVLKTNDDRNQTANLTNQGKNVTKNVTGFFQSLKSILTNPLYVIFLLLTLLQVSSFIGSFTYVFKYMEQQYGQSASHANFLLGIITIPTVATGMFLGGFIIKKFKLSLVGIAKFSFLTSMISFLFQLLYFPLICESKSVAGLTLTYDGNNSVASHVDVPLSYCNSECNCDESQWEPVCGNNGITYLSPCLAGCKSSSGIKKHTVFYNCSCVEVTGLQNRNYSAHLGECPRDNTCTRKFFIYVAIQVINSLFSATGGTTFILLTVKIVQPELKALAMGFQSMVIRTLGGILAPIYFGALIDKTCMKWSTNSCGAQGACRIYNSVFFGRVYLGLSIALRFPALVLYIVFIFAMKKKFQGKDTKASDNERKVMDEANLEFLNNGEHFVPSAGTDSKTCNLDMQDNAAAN

Solute carrier organic anion transporter family member 1B1, sequence (Q9Y6L6 whole entry): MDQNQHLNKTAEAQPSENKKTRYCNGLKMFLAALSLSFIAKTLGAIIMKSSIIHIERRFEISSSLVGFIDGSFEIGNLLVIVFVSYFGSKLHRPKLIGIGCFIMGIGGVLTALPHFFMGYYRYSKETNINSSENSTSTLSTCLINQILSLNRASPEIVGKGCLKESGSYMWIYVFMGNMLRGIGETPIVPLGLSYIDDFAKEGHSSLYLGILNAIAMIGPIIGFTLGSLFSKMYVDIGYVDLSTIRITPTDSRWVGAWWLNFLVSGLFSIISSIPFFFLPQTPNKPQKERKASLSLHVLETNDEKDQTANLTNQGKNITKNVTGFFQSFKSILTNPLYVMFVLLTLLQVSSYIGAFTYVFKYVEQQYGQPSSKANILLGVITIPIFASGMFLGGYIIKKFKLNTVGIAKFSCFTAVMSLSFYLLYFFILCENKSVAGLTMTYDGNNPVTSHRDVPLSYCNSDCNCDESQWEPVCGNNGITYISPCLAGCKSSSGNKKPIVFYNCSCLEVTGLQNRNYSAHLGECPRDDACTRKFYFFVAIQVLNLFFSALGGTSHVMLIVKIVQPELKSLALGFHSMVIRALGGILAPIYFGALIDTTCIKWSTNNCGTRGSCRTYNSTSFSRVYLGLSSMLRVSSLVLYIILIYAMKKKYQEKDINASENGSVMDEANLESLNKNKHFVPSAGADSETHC
hERG (KCNH2), sequence (Q12809 whole entry): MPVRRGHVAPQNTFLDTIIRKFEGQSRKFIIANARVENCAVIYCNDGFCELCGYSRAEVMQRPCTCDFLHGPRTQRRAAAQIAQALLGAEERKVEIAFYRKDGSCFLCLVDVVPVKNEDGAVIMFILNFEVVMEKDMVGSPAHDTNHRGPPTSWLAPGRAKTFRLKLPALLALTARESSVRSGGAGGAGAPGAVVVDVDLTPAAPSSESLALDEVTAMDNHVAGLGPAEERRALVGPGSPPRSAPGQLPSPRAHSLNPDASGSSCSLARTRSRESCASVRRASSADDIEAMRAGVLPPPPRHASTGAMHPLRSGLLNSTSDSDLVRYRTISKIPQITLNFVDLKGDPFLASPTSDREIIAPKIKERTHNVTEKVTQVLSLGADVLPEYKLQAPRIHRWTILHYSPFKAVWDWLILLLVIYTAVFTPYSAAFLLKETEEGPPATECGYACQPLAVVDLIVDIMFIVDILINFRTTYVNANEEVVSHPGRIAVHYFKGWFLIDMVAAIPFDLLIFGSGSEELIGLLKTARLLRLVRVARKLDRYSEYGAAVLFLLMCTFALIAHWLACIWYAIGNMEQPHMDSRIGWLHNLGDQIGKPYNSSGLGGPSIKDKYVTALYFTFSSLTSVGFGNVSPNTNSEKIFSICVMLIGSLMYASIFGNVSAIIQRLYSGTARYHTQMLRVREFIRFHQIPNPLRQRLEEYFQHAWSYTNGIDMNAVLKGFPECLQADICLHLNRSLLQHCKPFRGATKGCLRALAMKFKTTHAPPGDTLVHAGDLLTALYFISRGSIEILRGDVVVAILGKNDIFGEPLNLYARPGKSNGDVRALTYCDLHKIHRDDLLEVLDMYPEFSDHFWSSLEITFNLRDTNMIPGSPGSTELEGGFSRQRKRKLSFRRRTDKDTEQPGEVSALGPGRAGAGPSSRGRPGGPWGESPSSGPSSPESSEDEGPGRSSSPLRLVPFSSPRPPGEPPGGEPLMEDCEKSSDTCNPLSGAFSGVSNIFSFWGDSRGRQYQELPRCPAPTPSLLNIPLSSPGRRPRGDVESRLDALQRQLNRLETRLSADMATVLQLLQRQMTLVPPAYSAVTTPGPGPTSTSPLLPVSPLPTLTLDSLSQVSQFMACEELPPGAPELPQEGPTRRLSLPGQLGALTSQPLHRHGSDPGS
BCRP, sequence (Q9UNQ0 whole entry): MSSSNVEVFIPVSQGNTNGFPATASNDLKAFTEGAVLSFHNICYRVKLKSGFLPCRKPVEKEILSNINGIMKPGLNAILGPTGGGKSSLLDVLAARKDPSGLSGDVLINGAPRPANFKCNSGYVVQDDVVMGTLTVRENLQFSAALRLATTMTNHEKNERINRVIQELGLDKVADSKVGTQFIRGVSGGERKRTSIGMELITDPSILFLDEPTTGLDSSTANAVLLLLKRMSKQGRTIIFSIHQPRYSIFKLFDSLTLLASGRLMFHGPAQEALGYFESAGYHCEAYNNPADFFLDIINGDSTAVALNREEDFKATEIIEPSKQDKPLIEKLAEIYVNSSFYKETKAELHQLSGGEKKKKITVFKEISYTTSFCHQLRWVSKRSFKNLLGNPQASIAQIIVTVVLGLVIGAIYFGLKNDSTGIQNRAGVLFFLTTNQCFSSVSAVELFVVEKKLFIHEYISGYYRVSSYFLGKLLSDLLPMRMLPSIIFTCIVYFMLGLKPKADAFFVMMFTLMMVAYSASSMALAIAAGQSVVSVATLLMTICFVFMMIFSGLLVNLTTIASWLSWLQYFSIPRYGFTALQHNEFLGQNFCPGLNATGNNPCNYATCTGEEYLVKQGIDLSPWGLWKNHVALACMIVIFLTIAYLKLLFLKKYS
Cytochrome P450 2C19, sequence (P33261 whole entry): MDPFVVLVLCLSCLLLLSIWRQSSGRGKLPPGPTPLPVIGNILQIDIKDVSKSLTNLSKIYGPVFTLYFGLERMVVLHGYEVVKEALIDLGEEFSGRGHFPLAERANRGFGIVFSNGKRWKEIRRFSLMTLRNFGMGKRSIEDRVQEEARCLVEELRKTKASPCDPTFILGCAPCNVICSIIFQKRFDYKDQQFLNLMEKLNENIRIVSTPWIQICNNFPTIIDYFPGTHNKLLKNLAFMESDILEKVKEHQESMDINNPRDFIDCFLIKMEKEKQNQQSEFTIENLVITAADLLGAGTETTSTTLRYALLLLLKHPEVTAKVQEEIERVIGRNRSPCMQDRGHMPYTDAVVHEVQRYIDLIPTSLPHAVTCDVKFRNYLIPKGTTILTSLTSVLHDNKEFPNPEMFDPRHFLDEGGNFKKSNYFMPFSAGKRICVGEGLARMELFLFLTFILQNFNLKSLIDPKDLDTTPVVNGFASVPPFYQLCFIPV

C[C@]12CCCN1CC1=NNC(=O)c3cc(F)cc4[nH]c2c1c34 [PAMIPARIB]
concentration at 1 h [1]: 613 ng/g
inhibition at 20 µM (hERG (KCNH2)): 51%
Papp A→B [2]: 30.3 ×10⁻⁶ cm/s
inhibition at 30 µM (BCRP): 43%
AUC(0-inf) [3]: 1080 ng·h/mL
F [4]: 98.7%
IC50 (Cytochrome P450 2C19): > 10 µM
BPR [5]: 18.9%
Activity [6]: Non-Toxic
IC50 [7]: 19.4 µM
concentration at 2 h [8]: 252 ng/g
Activity [9]: Non-Toxic
AUC [10]: 1757 ng·h/mL
EC50 [11]: 0.0538 µM
CL [12]: 29.9 mL/min/kg
IC50 [13]: 19.4 µM
